Compound activity: PubChem, several laboratories
procasp3 activ: activates human procaspase-3; P42574; recombinant procaspase-3 D3A, Ac-DEVD-pNA absorbance 405 nm; activation, % at 8.5 µM; 330,000 tested, 0.11% active; AID 463141;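 active means activation above the mean of all tested compounds plus 3 SD, cut at about 21% in these data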
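assay system = Procaspase-3 D3A mutant | signal = absorbance at 405 nm, 0 and 120 min | times = 1 h preincubation plus 2 h reaction at 25 °C | repeats = single replicate | read-out = % activation between DMSO and enzyme-spiked controls | medium = Zinc-free HEPES saline buffer with Triton X-100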
proCasp7 act: activates human procaspase-7, counter-screen for procaspase-3 activators | P55210 | recombinant procaspase-7, Ac-DEVD-pNA absorbance 405 nm; D23A/D198A/D206A triple mutant, cannot self-cleave; scale: DMSO 0, 5 µM enzyme 100 | activation, % at 8.5 µM | 330,000 tested, 0.093% active;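 active means percent activation above the screen-wide mean plus 3 SD, cut at about 25% in these data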
Target sequence (P55210 whole entry D23A/D198A/D206A): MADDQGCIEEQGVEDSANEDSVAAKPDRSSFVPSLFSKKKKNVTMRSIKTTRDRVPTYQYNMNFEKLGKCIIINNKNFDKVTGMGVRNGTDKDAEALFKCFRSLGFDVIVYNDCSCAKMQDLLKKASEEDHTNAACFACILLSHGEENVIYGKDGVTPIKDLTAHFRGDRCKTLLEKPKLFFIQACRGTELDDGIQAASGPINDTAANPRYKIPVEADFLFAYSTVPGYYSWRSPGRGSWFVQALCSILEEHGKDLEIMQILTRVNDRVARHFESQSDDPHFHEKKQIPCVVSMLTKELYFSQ
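System: Uncleavable procaspase-7 mutant enzyme; Amount: 2 µM procaspase-7 mutant as dispensed; Schedule: 1 h compound preincubation, 2 h substrate cleavage, 25 °C; Measured by: 405 nm absorbance of p-nitroaniline; Evaluation: percent activation from buffer-corrected 0–120 min absorbance change; Control set: low DMSO alone, high DMSO plus 5 µM PC-7.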
CHT PAM: allosteric activators of human choline transporter CHT. Q9GZV3. CHT-expressing cells, membrane potential dye, choline EC20; active compounds read high; LV-AA mutant CHT in HEK293 cells. B-score at 10 µM. 310,000 tested, 0.49% active. AID 488977;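 active means initial fluorescence not abnormally high and integrated response B-score, plate-corrected, over 3 SD above library mean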
CHT inh: inhibits the human high affinity choline transporter; Q9GZV3; CHT-expressing cells, membrane potential dye, choline response; active compounds read low; B-score at 10 µM; 310,000 tested, 0.86% active; AID 488975;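 active means B-score over 3 SD under the library average, and starting fluorescence ratio not unusually high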;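 further: choline stimulus applied at its EC90 after an EC20 pre-addition; B-score computed on integrated fluorescence ratio after choline addition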
proCasp7 act trip: counter-screen for procaspase-3 activators: activators of human procaspase-7; shares compounds with procasp3 activ; recombinant procaspase-7, Ac-DEVD-pNA absorbance; asp23/198/206-to-Ala mutant, cannot self-cleave; activation, % at 8.5 µM; 210 tested, under 10 active;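 active means mean activation above a set limit taken from an earlier procaspase-7 screen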
procasp3 conf: confirmation of human procaspase-3 activators | shares compounds with procasp3 activ | recombinant PC-3 D3A, Ac-DEVD-pNA absorbance 405 nm; 100% is higher-enzyme control | activation, % at 8.5 µM | 210 tested, 10% active;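 active means mean activation above a set limit carried over from the earlier primary screen, cut at about 22% in these data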
Each line names hits and unclear results; the compound was inactive in the other large screens (follow-up assays come after a bar, where shown). Rows were chosen to be rich in hits. Some 1.3% of all compounds tested hit in one or more screens of this group.

Cc1cccc2sc(N(CCCN(C)C)C(=O)c3ccco3)nc12	none
O=C(CCCC(=O)c1ccccc1)Nc1ccc(O)cc1	none
COCCNc1ncnc2c1cnn2Cc1ccccc1Cl	procasp3 activ 23 | proCasp7 act trip inactive | procasp3 conf inactive
C=CCN1C(=O)c2ccc(C(=O)N(CC(C)C)c3c(N)n(CCCC)c(=O)[nH]c3=O)cc2C1=O	none
O=c1[nH]c2ccccc2nc1-c1cccs1	procasp3 activ 34.4 | proCasp7 act trip inactive | procasp3 conf inactive
O=C(CN1C(=O)/C(=C\c2ccccc2Br)Oc2ccccc21)NCCCN1CCOCC1	procasp3 activ 32 | proCasp7 act trip inactive | procasp3 conf inactive
CC(NC(=O)c1cc2cc([N+](=O)[O-])ccc2oc1=O)C1CCCO1 (stereo not given)	procasp3 activ 22 | proCasp7 act trip inactive | procasp3 conf 32
COc1ccccc1OCC(=O)Nc1nc(C)c(C)s1	none
O=c1cc(CN2CCN(S(=O)(=O)c3ccc4c(c3)OCCO4)CC2)c2ccc(O)cc2o1	procasp3 activ 22 | proCasp7 act trip inactive | procasp3 conf inactive
O=C(/C=C1\NC2(CCCC2)Cc2ccccc21)C(=O)N/N=C/c1ccccc1O	procasp3 activ 24.4 | proCasp7 act trip inactive | procasp3 conf 32.1
O=C(O)C1CC=C(Cl)CC1C(=O)NC1CCCCC1 (stereo not given)	none
Cc1cc(C)n2nc(C(=O)N/N=C/c3ccc(Cl)cc3)nc2n1	none
C=CCn1c(=NC(=O)c2cc(-c3cccs3)nc3ccccc23)sc2cc(S(N)(=O)=O)ccc21	procasp3 activ 78 | proCasp7 act trip inactive | procasp3 conf inactive
CCCN1CCN(CCCNC(=O)Cn2ncc3c4ccccc4n(C)c3c2=O)CC1	none
Cn1nnnc1SCC(=O)N1CCN(S(=O)(=O)c2ccccc2)CC1	none
CN1/C(=C/C(=O)c2ccc(Cl)cc2)Sc2cc3c(cc21)OCO3	procasp3 activ 40.0 | proCasp7 act trip inactive | procasp3 conf inactive
O=C(O)c1nn(CCOc2ccccc2F)c(=O)c2ccccc12	procasp3 activ 21.5 | proCasp7 act trip inactive | procasp3 conf inactive
Cc1nc([N+](=O)[O-])c(N2CCOCC2)n1Cc1ccccc1	none
Cc1c(CC(=O)O)c(=O)oc2c(C)c(OCc3ccc(F)cc3Cl)ccc12	none
COc1ccc(C2CC(c3ccc(Cl)cc3)=NN2c2ccc(S(N)(=O)=O)cc2)cc1 (stereo not given)	procasp3 activ 33 (no result: CHT PAM, CHT inh) | proCasp7 act trip inactive | procasp3 conf inactive
COCCn1c(=NC(=O)c2cc(-c3cccs3)nc3ccccc23)sc2cc(S(N)(=O)=O)ccc21	procasp3 activ 44 | proCasp7 act trip inactive | procasp3 conf inactive
CC(C)CN(C(=O)COC(=O)C1=COCCO1)c1c(N)n(Cc2ccccc2)c(=O)[nH]c1=O	none
CCc1nnc(NC(=O)CSc2nnc(-c3ccncc3)n2C)s1	none
CCCC(=O)N(Cc1cc(=O)[nH]c2ccccc12)c1ccccc1	procasp3 activ 74 | proCasp7 act trip inactive | procasp3 conf inactive
CCOc1ccc(-c2c(C(=O)N/N=C/c3ccc(C)s3)nnn2-c2nonc2N)cc1	procasp3 activ 25.7 | proCasp7 act trip inactive | procasp3 conf inactive
O=[N+]([O-])c1ccc(O)c2ncccc12	none
COc1cc(/C=C/C(=O)c2ccc3c(c2)OCO3)cc(Cl)c1O	none
CC(=O)c1ccc(-c2cccs2)s1	procasp3 activ 29 | proCasp7 act trip inactive | procasp3 conf inactive
O=C(Nc1cc(S(=O)(=O)N2CCOCC2)ccc1N1CCOCC1)c1ccccc1F	procasp3 activ 23 (no result: CHT PAM, CHT inh) | proCasp7 act trip inactive | procasp3 conf inactive
COc1ccc(CC(NC(C)=O)C(=O)NC2CCN(C(=O)c3ccccc3F)CC2)cc1 (stereo not given)	none
